# Test results: ChEMBL document CHEMBL1148741, “Synthesis and SAR investigations for novel melanin-concentrating hormone 1 receptor (MCH1) antagonists part 2: A hybrid strategy combining key fragments of HTS hits” (J Med Chem, 2007)
# The source made the active and inactive calls. The calls are words filed in the database; no cut-off is given here.
# What was measured:
# [1] = target: T1, Melanin-concentrating hormone receptor 1 (Rattus norvegicus, UniProt P97639); test: Displacement of [3H]T-226296 from rat recombinant MCH1 receptor
# D(2) dopamine receptor = D(2) dopamine receptor (Homo sapiens, UniProt P14416); test: Displacement of [3H]spiperone from human recombinant dopamine D2 receptor
# [2] = target: T1, Melanin-concentrating hormone receptor 1; test: Antagonist activity at rat MCH1 receptor expressed in HEK293 cells by FLIPR calcium mobility assay; type: functional, cell-based
# [3] = target: T2, Alpha-1A adrenergic receptor (Homo sapiens, UniProt P35348); test: Displacement of [125I]HEAT from human recombinant adrenergic alpha-1A receptor
# T2 sequence (P35348 whole entry): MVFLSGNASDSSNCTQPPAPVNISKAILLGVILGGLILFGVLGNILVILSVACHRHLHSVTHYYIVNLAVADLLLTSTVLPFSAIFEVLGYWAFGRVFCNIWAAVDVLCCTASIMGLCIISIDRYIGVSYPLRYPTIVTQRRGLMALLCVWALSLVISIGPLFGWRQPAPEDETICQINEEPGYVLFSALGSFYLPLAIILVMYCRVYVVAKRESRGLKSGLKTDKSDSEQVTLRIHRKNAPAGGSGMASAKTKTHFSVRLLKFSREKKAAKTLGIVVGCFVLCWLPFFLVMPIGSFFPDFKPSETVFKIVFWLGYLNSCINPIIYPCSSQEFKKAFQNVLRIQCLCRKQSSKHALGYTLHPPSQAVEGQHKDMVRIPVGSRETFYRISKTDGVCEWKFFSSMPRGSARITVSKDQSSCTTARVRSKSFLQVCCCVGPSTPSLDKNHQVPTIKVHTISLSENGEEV
# [4] = Blood clearance in rat at 2 mg/kg, po and 1 mg/kg iv; type: ADME, organism-based; details: whole blood
# [5] = Plasma clearance in rat at 2 mg/kg, po and 1 mg/kg iv; type: ADME, organism-based
# [6] = Half life in rat at 2 mg/kg, po and 1 mg/kg iv; type: ADME, organism-based; details: in vivo
# [7] = Drug level in brain at 10 mg/kg, po after 4 hrs; type: ADME, organism-based; design: dose 10 mg/kg, route oral; details: rat, read-out: Drug uptake
# In short: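 Separate rat experiment: single 10 mg/kg oral dose, brain and plasma exposures measured 4 h after dosing (n = 2); brain level expressed in ng/g, also as brain/plasma ratio.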
# [8] = Volume of distribution at steady state in rat; type: ADME, organism-based; details: in vivo, read-out: Vss
# [9] = Ratio of drug level in brain to plasma in rat at 10 mg/kg, po; type: ADME, organism-based; design: dose 10 mg/kg, route oral
# In short: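 Rats received a single oral dose in a study separate from the main PK study. Brain and plasma concentrations were measured 4 h after dosing (n = 2), and the ratio was taken as brain level over plasma level. The limit of quantitation was 2 ng/mL for plasma and 2 ng/g for brain.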
# Rattus norvegicus [10] = test: Inhibition of MCH-stimulated water intake in rat at 10 mg/kg, po; type: functional, organism-based; design: dose 10 mg/kg
# Rattus norvegicus [11] = test: Inhibition of MCH-stimulated water intake in rat at 1 mg/kg, po; type: functional, organism-based; design: dose 1 mg/kg
# Rattus norvegicus [12] = test: Inhibition of MCH-stimulated water intake in rat at 2.5 mg/kg, po; type: functional, organism-based; design: dose 2.5 mg/kg
# [13] = Bioavailability in rat at 2 mg/kg, po and 1 mg/kg iv; type: ADME, organism-based; details: in vivo
# Rattus norvegicus [14] = test: Anxiolytic activity in rat assessed as social interaction time at 0.3 mg/kg, po after 1 hr relative to control
# Chain of D(2) dopamine receptor (P14416 whole entry): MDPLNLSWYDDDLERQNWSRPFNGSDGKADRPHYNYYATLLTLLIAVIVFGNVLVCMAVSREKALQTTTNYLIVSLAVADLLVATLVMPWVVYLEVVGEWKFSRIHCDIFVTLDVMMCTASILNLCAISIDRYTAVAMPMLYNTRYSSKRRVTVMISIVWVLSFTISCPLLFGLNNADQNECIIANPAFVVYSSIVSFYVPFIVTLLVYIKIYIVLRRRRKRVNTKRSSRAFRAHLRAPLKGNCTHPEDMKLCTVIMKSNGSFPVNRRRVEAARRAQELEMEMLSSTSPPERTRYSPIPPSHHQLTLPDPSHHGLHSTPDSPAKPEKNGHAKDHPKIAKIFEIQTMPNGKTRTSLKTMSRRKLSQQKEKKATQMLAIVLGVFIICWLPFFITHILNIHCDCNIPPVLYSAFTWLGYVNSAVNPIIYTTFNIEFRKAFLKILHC
# T1 sequence (P97639 whole entry): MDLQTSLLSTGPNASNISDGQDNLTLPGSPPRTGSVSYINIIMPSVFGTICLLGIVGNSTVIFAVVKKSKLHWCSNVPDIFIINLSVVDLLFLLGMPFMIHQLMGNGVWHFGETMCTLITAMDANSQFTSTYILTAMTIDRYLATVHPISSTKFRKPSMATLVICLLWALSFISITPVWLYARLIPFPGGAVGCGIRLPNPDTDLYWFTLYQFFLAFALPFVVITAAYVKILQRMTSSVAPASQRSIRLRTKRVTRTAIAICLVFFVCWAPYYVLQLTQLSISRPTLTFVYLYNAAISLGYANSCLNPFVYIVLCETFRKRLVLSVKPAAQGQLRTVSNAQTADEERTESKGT
compound,measurement,setting,value
CC(C)C(=O)Nc1cccc(C2CCN(Cc3cccc(Oc4ccc(C(C)(C)C)cc4)c3)CC2)c1,Ki,[1],540 nM
O=C(Cc1ccccc1)Nc1cccc(C2CCN(CCCC(=O)c3ccc(Cl)cc3)CC2)c1,Ki,D(2) dopamine receptor,780 nM
CC(C)C(=O)Nc1cccc(C2CCN(CCCC(=O)c3ccc(Cl)cc3)CC2)c1,Ki,[1],5 nM
same,Ki,D(2) dopamine receptor,610 nM
same,IC50,[2],72 nM
O=C(CCCN1CCC(c2cccc(NC(=O)C3CCCCC3)c2)CC1)c1ccc(Cl)cc1,Ki,[1],200 nM
CC(=O)Nc1cccc(C2CCN(CCCC(=O)c3ccc(C)c(C)c3)CC2)c1,Ki,[1],100 nM
same,IC50,[2],1300 nM
CC(C)C(=O)Nc1cccc(C2CCN(Cc3ccc(Oc4ccc(Cl)cc4)cc3)CC2)c1,Ki,[1],5.3 nM
same,Ki,D(2) dopamine receptor,110 nM
same,IC50,[2],350 nM
CC(C)C(=O)Nc1cccc(C2CCN(Cc3ccc(Oc4ccc(Cl)c(Cl)c4)cc3)CC2)c1,Ki,[1],8.2 nM
same,Ki,[3],34000 nM
same,Ki,D(2) dopamine receptor,2900 nM
same,IC50,[2],710 nM
CC(=O)Nc1cccc(C2CCN(CCCC(=O)c3ccccc3)CC2)c1,Ki,[1],350 nM
same,IC50,[2],2700 nM
Cc1ccc(Oc2cccc(CN3CCC(c4cccc(NC(=O)C(C)C)c4)CC3)c2)cc1,Ki,D(2) dopamine receptor,1300 nM
CC(=O)Nc1cccc(C2CCN(CCCC(=O)c3ccc(Oc4ccccc4)cc3)CC2)c1,Ki,[1],490 nM
same,IC50,[2],> 10000 nM
CC(C)C(=O)Nc1cccc(C2CCN(Cc3ccc(Oc4ccccc4)cc3)CC2)c1,Ki,[1],10 nM
same,Ki,D(2) dopamine receptor,120 nM
same,IC50,[2],320 nM
CC(C)C(=O)Nc1cccc(C2CCN(Cc3ccc(Oc4ccc(F)c(F)c4)cc3)CC2)c1,Ki,[3],200 nM
same,Ki,D(2) dopamine receptor,470 nM
CC(=O)Nc1cccc(C2CCN(CCCC(=O)c3ccc(Cl)cc3)CC2)c1,Ki,[1],70 nM
same,Ki,D(2) dopamine receptor,1400 nM
same,IC50,[2],570 nM
Cc1ccc(NC(=O)C(C)C)cc1C1CCN(Cc2ccc(Oc3ccc(F)c(F)c3)cc2)CC1,clearance,[4],55 mL/min/kg
same,Ki,[3],180 nM
same,Ki,D(2) dopamine receptor,7400 nM
same,IC50,[2],230 nM
same,clearance,[5],70 mL/min/kg
same,half-life,[6],5.2 h
same,concentration at 4 h,[7],184 ng/g
same,Vd,[8],29 L/kg
same,Kp,[9],2.3
same,Activity,Rattus norvegicus [10],Active
same,Activity,Rattus norvegicus [11],Active
same,Activity,Rattus norvegicus [12],Active
same,bioavailability,[13],59%
same,Time,Rattus norvegicus [14],81 s
CC(=O)Nc1cccc(C2CCN(CCCC(=O)c3ccc(C)cc3)CC2)c1,IC50,[2],2400 nM
COCC1=C(C(=O)OC)[C@H](c2ccc(F)c(F)c2)N(C(=O)NCCCN2CCC(c3cccc(NC(C)=O)c3)CC2)C(=O)N1 [SNAP-7941],Ki,[3],40 nM
same,Ki,D(2) dopamine receptor,2800 nM
CC(C)C(=O)Nc1cccc(C2CCN(Cc3cccc(Oc4ccc(Cl)cc4)c3)CC2)c1,Ki,[1],23 nM
same,IC50,[2],2000 nM
CC(C)C(=O)Nc1cccc(C2CCN(Cc3cccc(Oc4cccc(C(F)(F)F)c4)c3)CC2)c1,IC50,[2],5400 nM
COc1ccc(Oc2ccc(CN3CCC(c4cccc(NC(=O)C(C)C)c4)CC3)cc2)cc1,Ki,D(2) dopamine receptor,1400 nM
same,IC50,[2],720 nM
CC(C)C(=O)Nc1cccc(C2CCN(Cc3cccc(Oc4cc(Cl)cc(Cl)c4)c3)CC2)c1,Ki,[1],140 nM
same,IC50,[2],1400 nM
CC(C)C(=O)Nc1cccc(C2CCN(Cc3cccc(Oc4ccc(Cl)c(Cl)c4)c3)CC2)c1,Ki,[1],18 nM
same,IC50,[2],2600 nM
O=C(CCCN1CCC(O)(c2ccc(Cl)cc2)CC1)c1ccc(Cl)cc1 [CHLOROHALOPERIDOL],Ki,[1],350 nM
same,Ki,[3],150 nM
same,Ki,D(2) dopamine receptor,190 nM
Cc1ccc(C2CCN(Cc3ccc(Oc4ccc(F)c(F)c4)cc3)CC2)cc1NC(=O)C(C)C,Ki,[1],27 nM
same,Ki,[3],1010 nM
same,Ki,D(2) dopamine receptor,400 nM
same,IC50,[2],360 nM
COc1ccc(Oc2cccc(CN3CCC(c4cccc(NC(=O)C(C)C)c4)CC3)c2)cc1,Ki,D(2) dopamine receptor,1000 nM
